In the library only some 2.1% were active in any assay of this set; here they are far more common.
STEP block – STEP phosphatase inhibitors, primary screen, biochemical, fluorescence intensity, uHTS; Tyrosine-protein phosphatase non-receptor type 5 (Homo sapiens), P54829; recombinant STEP, OMFP fluorogenic substrate; inhibition, % at 20 µM; actives 0.25% (n = 360,000); AID 588621, 2011;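 active = inhibition at 20 µM, scaled per plate between control wells, above about 37%, limit read from the data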;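 note: 0% = DMSO with enzyme and substrate and 100% = substrate only without enzyme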
Target sequence (P54829 whole entry, looked up): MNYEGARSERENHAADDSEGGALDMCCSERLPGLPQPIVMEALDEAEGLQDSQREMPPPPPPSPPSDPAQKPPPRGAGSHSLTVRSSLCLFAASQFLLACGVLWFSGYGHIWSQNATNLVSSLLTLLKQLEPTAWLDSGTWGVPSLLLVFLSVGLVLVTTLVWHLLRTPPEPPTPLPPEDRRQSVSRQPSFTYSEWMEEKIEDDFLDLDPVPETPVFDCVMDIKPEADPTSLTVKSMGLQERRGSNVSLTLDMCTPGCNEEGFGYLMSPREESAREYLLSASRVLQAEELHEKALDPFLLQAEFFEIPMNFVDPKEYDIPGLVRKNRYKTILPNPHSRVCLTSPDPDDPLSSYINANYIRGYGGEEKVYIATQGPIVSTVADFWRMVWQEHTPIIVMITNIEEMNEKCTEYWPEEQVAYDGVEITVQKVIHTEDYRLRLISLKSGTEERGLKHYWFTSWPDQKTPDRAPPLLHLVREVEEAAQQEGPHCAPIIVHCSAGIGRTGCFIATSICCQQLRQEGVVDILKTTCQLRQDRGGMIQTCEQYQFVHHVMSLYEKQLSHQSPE
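medium = Bis-Tris buffer pH 6.0, 2.5 mM DTT, 0.005% Tween 20 | test system = STEP (striatal-enriched tyrosine phosphatase) enzyme, cell-free | measure = normalized % inhibition | compound dosing = 20 µM, 1% DMSO | also added = 25 µM OMFP | schedule = reaction 20 min, ambient temperature | measured by = fluorescence read at 480 nm ex / 540 nm em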
DNMT1 block – human DNMT1 methyltransferase inhibitors, primary screen, biochemical, molecular beacon, fluorescence, HinP1I cleavage, uHTS; DNA (cytosine-5)-methyltransferase 1 (Homo sapiens), P26358; inhibition (reported as % activation of signal), % at 10 µM; actives 0.83% (n = 360,000); AID 588458, 2011; in the data active = inhibition above about 50%
SUMO1 PPI mod – modulators of SUMO1 protein-protein interactions, primary screen, biochemical, uHTS; Small ubiquitin-related modifier 1 (Homo sapiens), P63165; SUMO1 binding to a labelled peptide, TR-FRET, 1 h; inhibition, % at 20 µM; actives 0.33% (n = 360,000); in the data active = inhibition above about 37%
Target sequence (P63165 whole entry, looked up): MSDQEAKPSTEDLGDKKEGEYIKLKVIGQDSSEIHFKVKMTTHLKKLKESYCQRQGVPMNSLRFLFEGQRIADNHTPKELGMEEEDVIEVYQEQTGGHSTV
GRK2 aptamer HTS – compounds blocking aptamer binding on GRK2 – biochemical, human GRK2, bead flow cytometry, HTS, primary screen; Beta-adrenergic receptor kinase 1 (Homo sapiens), P25098; FAM-aptamer displacement from GRK2; inhibition of aptamer binding, % at 10 µM; actives 0.59% (n = 330,000);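 active = inhibition of aptamer binding above 40%, roughly 3 SD of noise, on plates passing a quality check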;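 note: median bead fluorescence of bound FAM aptamer so fluorescent compounds give negative values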
Scp1 inh – Scp-1 phosphatase inhibitors, primary screen, biochemical, colorimetric, uHTS. Carboxy-terminal domain RNA polymerase II polypeptide A small phosphatase 1 (Homo …. Recombinant Scp1, phosphopeptide, malachite green phosphate absorbance. inhibition, % at 20 µM. actives 0.88% (n = 340,000). AID 493091, 2011;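 active = inhibition above about 50% at 20 µM, limit read from the data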;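 note: plate controls were DMSO wells with enzyme for no effect and wells lacking enzyme for full effect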
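Incubation: 45 min enzyme reaction at room temperature / System: truncated SCP-1 phosphatase (76-261aa) / Reagent: Phospho 17-mer peptide substrate / Buffer or medium: Acidic Tris acetate buffer with magnesium and detergent / Signal: absorbance at 630 nm / Doses: one concentration, 20 µM, with 1.0% DMSO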
LMPTP inh – LMPTP phosphatase inhibitors, primary screen, biochemical, fluorescence intensity, uHTS; Low molecular weight phosphotyrosine protein phosphatase (Homo sapiens), P24666; AID 651560, 2012; recombinant LMPTP-A, OMFP fluorogenic substrate; inhibition, % at 20 µM; actives 0.22% (n = 360,000);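 active = compounds that cut the enzyme signal by at least half of the control window in the single-dose screen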;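 note: plate controls were DMSO wells with enzyme plus substrate for no effect and substrate without enzyme for full effect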
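material = LMPTP-A | quantity = 0.625 nM enzyme | reagent = OMFP substrate, 400 µM final | buffer or medium = Bis-Tris pH 6.0, DTT, detergent | detection = endpoint fluorescence intensity from OMFP dephosphorylation | dosing = single 20 µM dose | read-out basis = % inhibition relative to no-enzyme and uninhibited control wells | control set = no-enzyme and uninhibited controls | timing = 50 min at room temperature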
DNMT1 interf DR – spectral interference with molecular beacon fluorescence, dose response, artefact control for DNMT1 inhibitor project, biochemical, fluorescent molecular beacon | shares compounds with DNMT1 block | spectral interference counter-screen | IC50, µM | 200 tested, under 10 active; call rule not given here
DNMT1 confirm – DNMT1 methyltransferase inhibitor retest, confirmation, biochemical, molecular beacon, fluorescence, single concentration | actives 8% (n = 2,300) | shares compounds with DNMT1 block | DNMT1 molecular beacon HinP1I cleavage | inhibition, % at 10 µM;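 active = average inhibition of at least 30% in the single-concentration confirmation test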
DNMT1 interf – counter-screen for DNMT1 inhibitors: spectral interference; actives 1% (n = 2,300); DNMT1 molecular beacon spectral interference counterscreen, fluorescence 485/520; shares compounds with DNMT1 block; AID 602387; activation (fluorescence interference), % at 10 µM;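 active = activation of at least 30% at 10 µM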;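 note: DNMT1 catalytic domain with a HinP1I cleavage step and a FAM/dabcyl DNA beacon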
Numbers without * were called inactive; nt = no result given.

SMILES	STEP block	DNMT1 block	SUMO1 PPI mod	GRK2 aptamer HTS	Scp1 inh	LMPTP inh	DNMT1 confirm	DNMT1 interf	others
Cc1ccc(NC(=O)CC2C(=O)N(Cc3ccccc3)C(=S)N2NC(=O)c2ccccc2)c(C)c1 (stereo not given)	0.1	80.7*	0.2	0.0	2.7	2.2	5.7	10.5
COc1ccc(C(=O)N/N=C/c2sc3ccccc3c2O)cc1	-5.5	-10.0	-13.4	0.0	-13.0	1.1	nt	nt
O=C(NCCOc1nc(N2CCCCC2)nc(N2CCOCC2)n1)Nc1ccccc1	0.7	-0.2	-1.7	0.0	-5.6	-0.5	nt	nt
CCCCC(=O)N(C)c1c(CC)nc2c(OCc3cccc(Cl)c3)cccn12	0.6	2.3	1.1	nt	nt	0.5	nt	nt
Nc1ccc2c(c1)[nH]c(=O)c1ccccc12	1.8	80.0*	-3.0	nt	-0.3	-0.2	5.6	1.2
CC(=O)Oc1ccccc1Cn1c(C)c(C(=O)NCCC#N)sc1=O	0.5	4.1	-1.4	nt	nt	-1.3	nt	nt
O=C(COC(=O)c1ccc(NS(=O)(=O)c2cccs2)cc1)NCc1ccco1	29.9	92.5*	39.8*	13.0	91.9*	49.6	70.9*	3.3	DNMT1 interf DR=>99
Cc1noc(C)c1C(=O)N(C)C[C@@H]1OCc2ccccc2-c2c(n(C)c3ccccc23)C(=O)N([C@H](C)CO)C[C@H]1C	1.1	6.2	3.1	nt	nt	-1.6	nt	nt
O=C(O)CN1C(=O)/C(=C2\SC(=S)N(C(Cc3ccccc3)C(=O)O)C2=O)c2ccccc21 (stereo not given)	36.8	-1.0	2.2	2.0	4.5	3.4	nt	nt
CCc1nc(N=Nc2c(O)[nH]c3ccccc23)c2c3c(sc2n1)CCC3	1.2	64.4*	-3.3	0.0	4.5	-0.2	1.9	-3.7
Nc1[nH]c(C(=O)c2ccccc2)c(-c2ccncc2)c1C(=O)NCc1ccc(Cl)cc1	nt	nt	-1.9	nt	nt	2.0	nt	nt
CCc1nn(CC(=O)NC(C)CCc2ccccc2)c(=O)c2cc3cc(F)ccc3n12 (stereo not given)	2.7	53.0*	3.8	0.0	-2.4	0.6	2.4	0.9
Cc1ccc(-c2nc3cc(C)c(Br)c(C)n3c2Cc2ccsc2)cc1	nt	nt	1.7	nt	nt	3.2	nt	nt
C=CCn1c(SCC(C)=O)nc2scc(-c3ccc(C)o3)c2c1=O	2.5	1.1	-2.1	1.0	-6.0	-1.1	nt	nt
CC(C)C[C@@H](CN)NC(=O)c1nc[nH]c1C(=O)N[C@@H](C)C(=O)CNC[C@H](C)NC(=O)c1nc[nH]c1C(=O)N[C@@H](CC(C)C)C(=O)O	-2.0	8.6	4.3	nt	-8.0	-2.6	nt	nt
CCn1c2ccccc2c2cc(NC(=O)c3coc(=O)c(Br)c3)ccc21	-6.9	50.9*	-1.8	0.0	nt	3.6	16.4	7.6
CCOc1cccc2cc(-c3cn4cc(C)ccc4n3)c(=O)oc12	-0.6	70.4*	-20.4	0.0	-0.7	18.7	1.4	-4.7
Cc1ccc(C)c(NC(=S)c2ccc3ccccc3n2)c1	1.2	2.2	-3.3	0.0	-10.1	2.6	nt	nt
COc1ccccc1OCCSc1nc2ccccc2n1CC(=O)O	-0.3	79.5*	34.8	nt	nt	-2.8	5.0	4.5
O=C1CC(c2ccco2)CC(O)=C1C=NCC1CCNCC1 (stereo not given)	0.5	66.7*	49.2*	0.0	-4.9	0.3	0.7	4.9
CC1(C(=O)NS(=O)(=O)c2ccccc2C(F)(F)F)CCN1C(=O)CCc1cccs1 (stereo not given)	0.2	5.8	5.6	nt	nt	-1.6	nt	nt
NC(=O)c1sc2nc(-c3ccco3)ccc2c1N	9.7	97.7*	36.6	7.0	3.6	12.6	4.6	4.8
Cc1cc(C)n(CCc2nc(-c3ccco3)cs2)n1	9.7	36.4	9.9	0.0	32.0	8.6	nt	nt
O=C(Nc1ccc(Cl)cn1)c1cc2c(s1)-c1ccccc1OC2	-1.5	55.8*	-6.4	0.0	-7.4	0.0	0.0	0.3
COC(=O)c1ccccc1NC(=O)c1cc2ncc(Br)cn2n1	6.8	67.7*	1.0	5.0	39.9	5.4	-0.4	-4.1
SMILES	STEP block	DNMT1 block	SUMO1 PPI mod	GRK2 aptamer HTS	Scp1 inh	LMPTP inh	DNMT1 confirm	DNMT1 interf	others
Nc1ncnc2c1ncn2[C@@H]1O[C@H](C(=O)N[C@H](CO)Cc2ccc(O)cc2)[C@@H](O)[C@H]1O	0.1	6.5	3.4	nt	nt	-2.2	nt	nt
CCCCCOC(=O)Cn1c(=O)oc2ccc(C)cc21	-2.3	72.5*	-1.9	2.0	-5.5	-0.9	1.2	7.6
CNC(=O)COC(=O)c1cc(-c2ccco2)nc2ccccc12	3.8	56.1*	-8.7	0.0	75.7*	12.3	18.6	2.0
CCCCNc1ccc(S(N)(=O)=O)cc1[N+](=O)[O-]	nt	nt	nt	5.0	nt	nt	nt	nt
CC(=O)c1cc2c(cc1C)CCCC2(C)C	-1.5	5.7	1.5	nt	-1.0	-0.8	nt	nt
Cc1ccc([C@H]2C(C(=O)O)=CCN2S(=O)(=O)c2ccc(C)cc2)cc1	nt	nt	0.3	nt	nt	-2.5	nt	nt
CCCCC1=CC2=C(c3ccco3)C(=O)C(C)(OC(=O)c3ccc(OC)cc3)C(=O)C2=CN1Cc1ccco1 (stereo not given)	3.5	55.9*	10.0	0.0	-8.5	17.0	-0.7	3.2
Cc1cccc(NC(=O)CSc2nnc(-c3ccco3)c(-c3ccco3)n2)c1C	5.6	106.1*	34.0	11.0	62.7*	25.3	5.3	4.9
CCCc1cc2c(cc1N(C)S(=O)(=O)c1ccccc1)OCO2	0.9	-2.0	3.2	nt	-13.2	-2.0	nt	nt

From PubChem BioAssay
